From ChEMBL document CHEMBL4007410, “Fluorinated Chaperone-β-Cyclodextrin Formulations for β-Glucocerebrosidase Activity Enhancement in Neuronopathic Gaucher Disease” (J Med Chem, 2017)
Activity calls are given as the source filed them. The rule behind the calls is not given here.

Assays:
[1] = species: Homo sapiens; assay: Inhibition of human lysosomal beta-hexosaminidase assessed as formation of 4-methylumbelliferone from 4-methylumbelliferyl N-acetyl-beta-D-glucosaminide up to 200 uM in presence of beta-cyclodextrin by luminescence spectrophotometry
Summary of the method: (§1)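 Cells were scraped into ice-cold water (10⁶ cells/mL), sonicated and centrifuged, and protein was quantified. Lysate in 0.1% Triton X-100 was incubated at 37 °C with the matching 4-MU-conjugated glycoside in 0.1 M citrate, pH 4.5, with increasing chaperone or βCD-complex concentrations up to 200 μM. Reactions were stopped with glycine-NaOH, pH 10.7, and read at ex 340/em 460 nm.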

[2] = target: T1, Beta-mannosidase (Homo sapiens) (UniProt O00462); assay: Inhibition of human lysosomal beta-mannosidase assessed as formation of 4-methylumbelliferone from 4-methylumbelliferyl […] up to 200 uM in presence of beta-cyclodextrin by luminescence spectrophotometry; summary of the method: as §1
T1 sequence (whole entry): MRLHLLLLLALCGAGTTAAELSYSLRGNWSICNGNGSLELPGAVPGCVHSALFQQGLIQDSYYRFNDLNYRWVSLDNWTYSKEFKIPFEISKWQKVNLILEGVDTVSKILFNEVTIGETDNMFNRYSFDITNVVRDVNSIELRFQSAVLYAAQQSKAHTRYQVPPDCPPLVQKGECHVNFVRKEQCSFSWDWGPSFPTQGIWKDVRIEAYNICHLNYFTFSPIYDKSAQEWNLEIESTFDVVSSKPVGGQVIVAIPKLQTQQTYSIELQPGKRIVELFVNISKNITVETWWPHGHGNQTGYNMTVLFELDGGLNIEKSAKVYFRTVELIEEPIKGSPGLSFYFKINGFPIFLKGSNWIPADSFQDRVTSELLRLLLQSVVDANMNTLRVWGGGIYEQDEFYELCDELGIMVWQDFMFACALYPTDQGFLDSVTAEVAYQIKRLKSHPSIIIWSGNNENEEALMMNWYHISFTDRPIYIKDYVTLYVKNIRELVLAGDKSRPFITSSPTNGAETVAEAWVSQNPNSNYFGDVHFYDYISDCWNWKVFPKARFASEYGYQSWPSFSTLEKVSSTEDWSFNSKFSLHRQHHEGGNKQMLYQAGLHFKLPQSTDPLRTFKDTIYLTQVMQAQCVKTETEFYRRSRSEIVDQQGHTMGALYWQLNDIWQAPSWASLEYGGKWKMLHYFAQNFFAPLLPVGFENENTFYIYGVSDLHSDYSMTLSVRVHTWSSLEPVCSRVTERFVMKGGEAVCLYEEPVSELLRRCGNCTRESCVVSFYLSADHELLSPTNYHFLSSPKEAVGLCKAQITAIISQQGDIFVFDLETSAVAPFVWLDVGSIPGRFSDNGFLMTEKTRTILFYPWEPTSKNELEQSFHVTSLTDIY

[3] = species: Homo sapiens; assay: Inhibition of human lysosomal beta-hexosaminidase assessed as formation of 4-methylumbelliferone from 4-methylumbelliferyl N-acetyl-beta-D-glucosaminide up to 200 uM by luminescence spectrophotometry; summary of the method: as §1
[4] = target: Lysosomal alpha-glucosidase (Homo sapiens) (UniProt P10253); assay: Inhibition of human lysosomal alpha-glucosidase assessed as formation of 4-methylumbelliferone from 4-methylumbelliferyl alpha-D-glucopyranoside by luminescence spectrophotometry; summary of the method: as §1
[5] = test system: Helix pomatia; assay: Inhibition of Helix pomatia beta-mannosidase at 2 mM using beta-D-glycopyranoside after 10 to 30 mins in presence of beta-cyclodextrin by spectrophotometry
Summary of the method: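 Commercial glycosidases were assayed with o-nitrophenyl (E. coli β-galactosidase) or p-nitrophenyl glycoside substrate near KM. Buffer was phosphate, or phosphate-citrate for mannosidases and amyloglucosidase, at each enzyme's optimal pH. Enzyme was added last. Incubation ran 10-30 min at 37 °C (55 °C for amyloglucosidase), then was quenched with 1 M Na2CO3 and read at A405. Free compounds were tested up to 1 mM; 1:1 βCD complexes up to 2 mM.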

[6] = target: T1, Beta-mannosidase (Homo sapiens); assay: Inhibition of human lysosomal beta-mannosidase assessed as formation of 4-methylumbelliferone from 4-methylumbelliferyl alpha-D-glucopyranoside up to 200 uM by luminescence spectrophotometry; summary of the method: as §1
[7] = target: T2, Beta-galactosidase (Homo sapiens) (UniProt P16278); assay: Inhibition of human lysosomal beta-galactosidase assessed as formation of 4-methylumbelliferone from 4-methylumbelliferyl beta-D-galactopyranoside up to 200 uM by luminescence spectrophotometry; summary of the method: as §1
T2 sequence (whole entry): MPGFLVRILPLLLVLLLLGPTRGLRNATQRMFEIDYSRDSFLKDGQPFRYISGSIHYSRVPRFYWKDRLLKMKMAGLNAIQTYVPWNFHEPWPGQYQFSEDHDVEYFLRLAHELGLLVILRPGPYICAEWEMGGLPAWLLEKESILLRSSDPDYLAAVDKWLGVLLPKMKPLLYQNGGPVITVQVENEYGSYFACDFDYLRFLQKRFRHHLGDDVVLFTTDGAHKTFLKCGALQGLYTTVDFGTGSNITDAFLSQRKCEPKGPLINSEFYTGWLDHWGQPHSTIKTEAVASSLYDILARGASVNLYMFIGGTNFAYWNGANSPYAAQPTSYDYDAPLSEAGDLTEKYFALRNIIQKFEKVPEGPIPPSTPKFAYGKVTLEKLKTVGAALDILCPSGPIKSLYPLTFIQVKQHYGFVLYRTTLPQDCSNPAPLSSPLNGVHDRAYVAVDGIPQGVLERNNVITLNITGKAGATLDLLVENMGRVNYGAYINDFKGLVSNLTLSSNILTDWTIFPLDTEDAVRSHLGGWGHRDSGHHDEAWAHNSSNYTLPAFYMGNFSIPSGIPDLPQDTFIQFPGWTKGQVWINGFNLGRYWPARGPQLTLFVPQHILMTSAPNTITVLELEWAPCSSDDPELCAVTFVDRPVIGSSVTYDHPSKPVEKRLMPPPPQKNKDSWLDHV

[8] = Critical micellar concentration of the compound measured after 1 hr by pyrene fluorescence excitation spectral analysis
Summary of the method: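 Pyrene fluorescence method: pyrene at 0.6 μM final in water, iminosugar from 1180 to 4.3·10⁻³ μM, equilibrated 1 h at 37 °C. Emission was read at 375 nm. The I339/I335 excitation intensity ratio tracked the band shift, giving the CMC.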

[9] = test system: Fibroblast; assay: Cytotoxicity against human fibroblasts assessed as cell death up to 100 uM after 24 hrs by lactate dehydrogenase assay; format: cell-based
Summary of the method: (§2)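 Normal human fibroblasts were plated at 15,000 cells per 35 mm dish and incubated overnight. Medium with or without compound was then applied for 24 h. Cytotoxicity was measured by lactate dehydrogenase release in the collected supernatant. Cells were mycoplasma-tested beforehand.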

[10] = test system: Fibroblast; assay: Cytotoxicity against human fibroblasts assessed as cell death at 3 to 100 uM after 24 hrs in presence of beta-cyclodextrin by lactate dehydrogenase assay; format: cell-based; summary of the method: as §2

| inhibition [1] | inhibition [2] | inhibition [3] | inhibition [4] | inhibition [5] | inhibition [6] | inhibition [7] | Structure (SMILES) | CMC [8] | Activity [9] | Activity [10] |
| --- | --- | --- | --- | --- | --- | --- | --- | --- | --- | --- |
| Active | Active | inactive | inactive | inactive | inactive | inactive | O=C(CCC(F)(F)C(F)(F)C(F)(F)C(F)(F)F)NCCCCCCCCCNC(=S)N1[C@@H]2CO[C@H]1[C@H](O)[C@@H](O)[C@@H]2O | 37.5 µM | – | – |
| Active | Active | inactive | inactive | inactive | inactive | inactive | O=C(CCC(F)(F)C(F)(F)C(F)(F)C(F)(F)C(F)(F)C(F)(F)F)NCCCCNC(=S)N1[C@@H]2CO[C@H]1[C@H](O)[C@@H](O)[C@@H]2O | 31.6 µM | 45 to 75% | Non-Toxic |
| Active | Active | inactive | inactive | inactive | inactive | inactive | O=C(CCC(F)(F)C(F)(F)C(F)(F)C(F)(F)F)NCCCCNC(=S)N1[C@@H]2CO[C@H]1[C@H](O)[C@@H](O)[C@@H]2O | 393 µM | – | – |
| Active | Active | inactive | inactive | inactive | inactive | inactive | O=C(CCC(F)(F)C(F)(F)C(F)(F)C(F)(F)C(F)(F)C(F)(F)F)NCCCCCCCCCNC(=S)N1[C@@H]2CO[C@H]1[C@H](O)[C@@H](O)[C@@H]2O | 15 µM | 45 to 75% | Non-Toxic |
